Measurements published in ChEMBL document CHEMBL2346661, “Improved guanide compounds which bind the CXCR4 co-receptor and inhibit HIV-1 infection” (Bioorg Med Chem Lett, 2013).
Each block holds one compound with its values, some of them ahead of it. Calls of active or inactive are those of the source. No cut-off for these calls is given here.

Key:
[1] = system: MDA-MB-231; assay: Cytotoxicity against human MDA-MB-231 cells expressing CXCR4 after 48 to 72 hrs by MTS assay; assay type: cell-based
Method in brief: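 MDA-MB-231 breast cancer cells (CXCR4-expressing) exposed to compound for 48 to 72 h; viability by MTS dye reduction (CellTiter 96 Aqueous non-radioactive proliferation assay), run per manufacturer's protocol.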

[2] = biological target: T1, C-X-C chemokine receptor type 4 (Homo sapiens, UniProt P61073); assay: Inhibition of T-140 binding to CXCR4 (unknown origin) expressed in dog Cf2Th cells incubated for 30 mins prior to T-140 addition measured after 30 mins by fluorescence assay; assay type: cell-based
T1 sequence (P61073 whole entry): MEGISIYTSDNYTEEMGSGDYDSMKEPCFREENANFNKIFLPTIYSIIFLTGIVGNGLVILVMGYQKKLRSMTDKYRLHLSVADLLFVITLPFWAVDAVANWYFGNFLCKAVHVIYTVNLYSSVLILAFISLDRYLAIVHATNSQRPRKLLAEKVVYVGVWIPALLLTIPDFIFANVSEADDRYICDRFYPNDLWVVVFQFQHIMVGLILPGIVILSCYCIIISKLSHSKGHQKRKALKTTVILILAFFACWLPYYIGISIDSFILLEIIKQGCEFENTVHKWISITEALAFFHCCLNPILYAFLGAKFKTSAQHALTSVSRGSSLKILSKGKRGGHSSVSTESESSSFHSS

[3] = biological target: T1, C-X-C chemokine receptor type 4; assay: Inhibition of anti-CXCR4 mAb-12G5 binding to CXCR4 in human H9 cells at 0.1 to 10 uM incubated for 20 mins prior to mAbs-12G5 addition measured after 1 hr by flow cytometric analysis; assay type: cell-based
Method in brief: (§1)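 H9 cells or primary PHA-induced T-cell blasts pre-incubated 20 min at 4°C with a range of compound concentrations in PBS/1% BSA/0.01% sodium azide. mAb 12G5 (anti-CXCR4) or Sim.2 (anti-CD4) then added to 1 μg/ml for 1 h at 4°C. Detection with Alexa Fluor 488 goat anti-mouse IgG at 2 μg/ml for 1 h, then 2% paraformaldehyde fixation. Flow cytometry on 10,000 events; % inhibition from median fluorescence intensity against no-drug and no-Ab controls.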

[4] = biological target: T1, C-X-C chemokine receptor type 4; assay: Inhibition of anti-CXCR4 mAb-44708 binding to CXCR4 in human H9 cells at 3 uM incubated for 20 mins prior to mAb-44708 addition measured after 1 hr by flow cytometric analysis; assay type: cell-based
Method in brief: (§2)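 H9 cells pre-incubated at 4°C with […] compound in PBS/BSA/azide, then stained with anti-CXCR4 mAb 12G5, 44708, 44716 or 44717 at 1 μg/ml for 1 h. Detection with Alexa 488 anti-mouse IgG, then 2% paraformaldehyde fixation. Flow cytometry on 10,000 events; % inhibition from median fluorescence intensity.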

[5] = biological target: T1, C-X-C chemokine receptor type 4; assay: Inhibition of anti-CXCR4 mAb-12G5 binding to CXCR4 in PHA-induced human T cells at 0.1 to 10 uM incubated for 20 mins prior to mAbs-12G5 addition measured after 1 hr by flow cytometric analysis; assay type: cell-based; conditions: T-cell; method in brief: as §1
[6] = biological target: T1, C-X-C chemokine receptor type 4; assay: Inhibition of anti-CXCR4 mAb-12G5 binding to CXCR4 in human H9 cells at 3 uM incubated for 20 mins prior to mAbs-12G5 addition measured after 1 hr by flow cytometric analysis; assay type: cell-based; method in brief: as §2
[7] = biological target: T1, C-X-C chemokine receptor type 4; assay: Inhibition of anti-CXCR4 mAb-44717 binding to CXCR4 in human H9 cells at 3 uM incubated for 20 mins prior to mAb-44717 addition measured after 1 hr by flow cytometric analysis; assay type: cell-based; method in brief: as §2
[8] = biological target: T1, C-X-C chemokine receptor type 4; assay: Inhibition of anti-CXCR4 mAb-44716 binding to CXCR4 in human H9 cells at 3 uM incubated for 20 mins prior to mAbs-44716 addition measured after 1 hr by flow cytometric analysis; assay type: cell-based; method in brief: as §2
[9] = system: Human immunodeficiency virus 1; assay: Antiviral activity against R5 tropic HIV1 infected in human TZM-bl cells; assay type: functional, organism-based
[10] = biological target: T1, C-X-C chemokine receptor type 4; assay: Inhibition of anti-CXCR4 mAb-44716 binding to CXCR4 in human H9 cells at 1 uM incubated for 20 mins prior to mAbs-44716 addition measured after 1 hr by flow cytometric analysis; assay type: cell-based
Method in brief: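 H9 cells held 20 min at 4°C with […] compound in PBS/BSA/azide. Anti-CXCR4 mAb 44716 or an isotype control (anti-ricin RAC18) then added to 1 μg/ml for 1 h at 4°C. Washed, stained with Alexa 488 anti-mouse IgG for 1 h at 4°C, then fixed in 2% paraformaldehyde. Flow cytometry on 10,000 events; % inhibition from median fluorescence intensity.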

[11] = Cytotoxicity against PHA-induced human T cells up to 4 uM after 72 hrs by MTS assay; assay type: cell-based; conditions: t-cell
Method in brief: (§3)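 Cultures of TZM-bl, H9, or PHA blasts exposed to compound at concentrations up to 4 μM; MTS dye reduction measured at 72 h.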

[12] = system: H9; assay: Cytotoxicity against human H9 cells up to 4 uM after 72 hrs by MTS assay; assay type: cell-based; conditions: h9, 72 h; method in brief: as §3
[13] = system: Human immunodeficiency virus 1; assay: Antiviral activity against X4 tropic HIV1 NL4-3 infected in human TZM-bl cells assessed as neutralization of viral infectivity at 50 to 100 nM incubated 1 hr prior to viral infection measured after 72 hrs by luciferase reporter gene assay; assay type: functional, organism-based
[14] = biological target: T-cell surface glycoprotein CD4 (Homo sapiens) (UniProt P01730); assay: Inhibition of anti-CD4 mAb sim-2 binding to CD4 in human H9 cells at 0.1 to 10 uM incubated for 20 mins prior to mAb sim-2 addition measured after 1 hr by flow cytometric analysis; assay type: cell-based; method in brief: as §1
[15] = Cytotoxicity against human TZM-bl cells up to 4 uM after 72 hrs by MTS assay; assay type: cell-based; method in brief: as §3
[16] = system: Human immunodeficiency virus 1; assay: Antiviral activity against X4 tropic HIV1 isolate 92-UG-029 infected in human TZM-bl cells assessed as neutralization of viral infectivity at 50 to 100 nM incubated 1 hr prior to viral infection measured after 72 hrs by luciferase reporter gene assay; assay type: functional, organism-based
[17] = system: Human immunodeficiency virus 1; assay: Antiviral activity against X4 tropic HIV1 isolate 92-HT-599 infected in human TZM-bl cells assessed as neutralization of viral infectivity at 50 to 100 nM incubated 1 hr prior to viral infection measured after 72 hrs by luciferase reporter gene assay; assay type: functional, organism-based
[18] = system: Human immunodeficiency virus 1; assay: Antiviral activity against X4 tropic HIV1 BZ-167 infected in human TZM-bl cells assessed as neutralization of viral infectivity at 50 to 100 nM incubated 1 hr prior to viral infection measured after 72 hrs by luciferase reporter gene assay; assay type: functional, organism-based
[19] = biological target: T-cell surface glycoprotein CD4 (Homo sapiens) (UniProt P01730); assay: Inhibition of anti-CD4 mAb sim-2 binding to CD4 in PHA-induced human T cells at 0.1 to 10 uM incubated for 20 mins prior to mAb sim-2 addition measured after 1 hr by flow cytometric analysis; assay type: cell-based; method in brief: as §1

Compound: N=C(NCCCN(CCCCN(CCCNC(=N)Nc1cccc2ccccc12)C(=N)Nc1cccc2ccccc12)C(=N)Nc1cccc2ccccc12)Nc1cccc2ccccc12
CC50 [1]: 7.3 µM
IC50 [2]: 0.38 µM

Compound: N=C(NCCCCN(CCCNC(=N)Nc1ccc2ccccc2c1)C(=N)Nc1ccc2ccccc2c1)Nc1ccc2ccccc2c1
IC50 [2]: 0.19 µM

Compound: N=C(NCCCNCCCCN(CCCNC(=N)Nc1cccc2ccccc12)C(=N)Nc1cccc2ccccc12)Nc1cccc2ccccc12
CC50 [1]: 18 µM
Activity [11]: Non-toxic
Activity [9]: inactive
Activity [12]: Non-toxic
Activity [13]: Active
inhibition [14]: inactive
Activity [15]: Non-toxic
inhibition [10]: Active
Activity [16]: Active
Activity [17]: Active
Activity [18]: Active
inhibition [3]: Active
inhibition [4]: Active
IC50 [2]: 0.04 µM
inhibition [5]: Active
inhibition [6]: Active
inhibition [19]: inactive
inhibition [7]: Active
inhibition [8]: Active

Compound: NC(=NCCCNCCCCN(CCCN=C(N)Nc1ccc2ccccc2c1)C(N)=Nc1ccc2ccccc2c1)Nc1ccc2ccccc2c1
CC50 [1]: 15 µM
IC50 [2]: 0.093 µM

Compound: NC(=NCCCCN(CCCN=C(N)Nc1cccc2ccccc12)C(N)=Nc1cccc2ccccc12)Nc1cccc2ccccc12
IC50 [2]: 0.11 µM

Compound: N=C(NCCCCNCCCNC(=N)Nc1ccccc1)Nc1ccccc1
CC50 [1]: > 1000 µM
IC50 [2]: 0.26 µM

Compound: N=C(Nc1ccccc1)N(CCCCN(CCCN=C(N)Nc1ccccc1)C(N)=Nc1ccccc1)CCCNC(N)=Nc1ccccc1
CC50 [1]: > 100 µM
IC50 [2]: 0.51 µM

Compound: N=C(Nc1ccccc1)N(CCCCN=C(N)Nc1ccccc1)CCCN=C(N)Nc1ccccc1
CC50 [1]: 510 µM
IC50 [2]: 0.28 µM

Compound: NC(=NCCCCNCCCN=C(N)Nc1ccc2ccccc2c1)Nc1ccc2ccccc2c1
CC50 [1]: 76 µM
IC50 [2]: 0.062 µM

Compound: N=C(NCCCCNCCCNC(=N)Nc1ccc2ccccc2c1)Nc1ccc2ccccc2c1
Activity [9]: inactive

More lines, main results first:

inhibition [3]: inactive
inhibition [4]: inactive
inhibition [5]: inactive
inhibition [6]: inactive
inhibition [7]: inactive
inhibition [8]: inactive
Compound: NCCCNCCCCNCCCN

inhibition [10]: Active
IC50 [2]: 0.11 µM
Compound: N=C(NCCCNCCCCNCCCNC(=N)Nc1ccc2ccccc2c1)Nc1ccc2ccccc2c1
CC50 [1]: 17 µM
Activity [9]: inactive

IC50 [2]: 0.22 µM
Compound: N=C(NCCCCNCCCNC(=N)Nc1cccc2ccccc12)Nc1cccc2ccccc12
CC50 [1]: 120 µM

inhibition [10]: Active
IC50 [2]: 0.18 µM
Compound: N=C(NCCCNCCCCNCCCNC(=N)Nc1cccc2ccccc12)Nc1cccc2ccccc12
CC50 [1]: 300 µM

IC50 [2]: 0.3 µM
Compound: N=C(NCCCN(CCCCN(CCCNC(=N)Nc1ccc2ccccc2c1)C(=N)Nc1ccc2ccccc2c1)C(=N)Nc1ccc2ccccc2c1)Nc1ccc2ccccc2c1
CC50 [1]: 20 µM

inhibition [10]: Active
Compound: N=C(NCCCNCCCCN(CCCNC(=N)Nc1ccc2ccccc2c1)C(=N)Nc1ccc2ccccc2c1)Nc1ccc2ccccc2c1
Activity [9]: inactive
